Experimental findings from ChEMBL document CHEMBL4043284, “The Synthesized Plant Metabolite 3,4,5-Tri-O-Galloylquinic Acid Methyl Ester Inhibits Calcium Oxalate Crystal Growth in a Drosophila Model, Downregulates Renal Cell Surface Annexin A1 Expression, and Decreases Crystal Adhesion to Cells” (J Med Chem, 2018) are described below.

Data set [1] is described as follows: Antioxidant activity assessed as DPPH radical scavenging activity incubated in dark for 20 mins. It is filed as functional. The method in brief: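 Compound stock 1 mM in DMSO; 2–20 μL portions made up to 40 μL with DMSO and added to 1.96 mL of 0.1 mM DPPH. Held at RT for 20 min in the dark, then absorbance read at 517 nm. DPPH alone served as control. % radical scavenging = (control − test)/control × 100.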
In general terms: The DPPH test is a chemical assay of radical scavenging.

The subject of data set [2] is Drosophila melanogaster. In words: Inhibition of calcium oxalate crystallization in Oregon R Drosophila melanogaster malpighian tubule model at 100 uM preincubated with test compound alone for 20 mins followed by addition of calcium oxalate along with test compound measured after 1 hr by DIC microscopy. Type of data set: functional. The essentials:
(§1)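 Malpighian tubules dissected from wild-type Oregon R female flies. Tubules preincubated in iPBS with 100 μM for 20 min, then given 100 μM plus Na-oxalate for 1 h, with solutions renewed every 15 min. Controls received oxalate alone. The first 600 μm of anterior tubule imaged by DIC birefringence. Crystal number and area measured with ImageJ. n=12 per group; means ± SE.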

For data set [3], the system named is MDCK1. Kind of data set: Upregulation of alpha-enolase expression in cytosolic fractions of MDCK1 cells at 50 uM after 3 hrs by Western blot method. Type of data set: functional, cell-based. As to conditions: Canis lupus familiaris. The method in brief:
(§2)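 MDCKI cells seeded at 5×10^5 per well and treated with 50 μM for 3 h. Cytosolic fraction extracted with PIPES/EDTA/0.02% digitonin buffer for 10 min at 4°C. Membrane fraction taken from the pellet in SDS/Tris pH 6.8 buffer. Whole lysate prepared separately. 30 μg protein per lane on 7.5% gel; blots probed for annexin A1, HSP90 and α-enolase, with β-actin as loading control. Bands read by ECL densitometry. Mean ± SEM, n=3.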
(Immunoblotting shows a protein as a band on a membrane.)

Data set [4] in a line: Inhibition of AxA1 expression in MDCK1 cell surface at 50 uM after 3 hrs by laser scanning confocal microscopic method relative to control. Type of data set: functional. As to conditions: Canis lupus familiaris, MDCK1, 3 h. The essentials:
(§3)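 MDCKI cells grown overnight on collagen-coated chamber slides and treated ± 50 μM for 3 h. Fixed in 4% paraformaldehyde. Intracellular staining done with 0.2% Triton permeabilization; surface staining done without permeabilization. Rabbit anti-annexin A1 applied overnight at 4°C, then Alexa Fluor 488 anti-rabbit secondary. Nuclei counterstained with TOTO-3. Imaged by confocal microscopy, 63× oil objective.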

In data set [5] the test system is MDCK1. Kind of data set: Downregulation of AxA1 expression in membrane fractions of MDCK1 cells at 50 uM after 3 hrs by Western blot method. It is filed as functional, cell-based. As to conditions: Canis lupus familiaris. The method in brief: as §2
Data set [6] is described as follows: Effect on total alpha-enolase expression in MDCK1 cells at 50 uM after 3 hrs by Western blot method. Type of data set: ADME, cell-based, Canis lupus familiaris. To be noted: dog, mdck1, 3 h. The method in brief:
as §2

The nature of data set [7]: Cytotoxicity against MDCK1 cells assessed as decrease in cell viability up to 155 +/- 4 uM after 24 hrs by MTT assay. Type of data set: cell-based, Canis lupus familiaris. As to conditions: dog, mdck1, 24 h. For orientation: Tetrazolium assays rely on reduction of a dye to a coloured formazan, in cell work by metabolically active cells.
The test system of data set [8] is MDCK1. In words: Upregulation of HSP90 expression in cytosolic fractions of MDCK1 cells at 50 uM after 3 hrs by Western blot method. Type of data set: functional, cell-based. As to conditions: Canis lupus familiaris. The essentials: as §2
In data set [9] the test system is Drosophila melanogaster. In words: Inhibition of calcium oxalate crystal size in Oregon R Drosophila melanogaster malpighian tubule model at 100 uM preincubated with test compound alone for 20 mins followed by addition of calcium oxalate along with test compound measured after 1 hr by DIC microscopy. Type of data set: functional. The essentials: as §1
Data set [10] has as its system MDCK1. In words: Downregulation of HSP90 expression in membrane fractions of MDCK1 cells at 50 uM after 3 hrs by Western blot method. Type of data set: functional, cell-based. To be noted: Canis lupus familiaris. The essentials: as §2
Data set [11] deals with Drosophila melanogaster. Kind of data set: Inhibition of total calcium oxalate crystal area in Oregon R Drosophila melanogaster malpighian tubule model at 100 uM preincubated with test compound alone for 20 mins followed by addition of calcium oxalate along with test compound measured after 1 hr by DIC microscopy. It is filed as functional. The method in brief:
as §1

In data set [12] the test system is MDCK1. In words: Downregulation of alpha-enolase expression in membrane fractions of MDCK1 cells at 50 uM after 3 hrs by Western blot method. It is filed as functional, cell-based. To be noted: Canis lupus familiaris. The method in brief: as §2
Data set [13] has as its system MDCK1. Kind of data set: Inhibition of calcium oxalate monohydrate crystal binding to MDCK1 cell surface preincubated for 3 hrs followed by calcium oxalate monohydrate crystal addition measured after 30 mins by phase contrast microscopy. To be noted: Canis lupus familiaris. It is filed as functional, cell-based. The essentials:
(§4)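 MDCKI cells seeded at 5×10^5 per well and cultured for 24 h. Pretreated at 0–50 μM for 3 h (concentration series), or at 25 or 50 μM for 1, 3 or 6 h (time course). Cells then washed and exposed to COM crystals (100 μg/mL) for 30 min, followed by five washes with plain medium. Adherent crystals counted by phase-contrast microscopy in 15 random high-power fields, ×400.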

Data set [14] in a line: Effect on total AxA1 expression in MDCK1 cells at 50 uM after 3 hrs by Western blot method. Type of data set: ADME, cell-based, Canis lupus familiaris. To be noted: dog, mdck1, 3 h. The essentials:
as §2

Data set [15] is described as follows: Effect on total HSP90 expression in MDCK1 cells at 50 uM after 3 hrs by Western blot method. It is filed as ADME, cell-based, Canis lupus familiaris. As to conditions: dog, mdck1, 3 h. The method in brief: as §2
Data set [16] deals with MDCK1. Kind of data set: Increase in intracellular AxA1 expression in MDCK1 cells at 50 uM after 3 hrs by laser scanning confocal microscopic method. Type of data set: functional, cell-based. To be noted: Canis lupus familiaris. The essentials:
as §3

Data set [17] relates to MDCK1. Kind of data set: Upregulation of AxA1 expression in cytosolic fractions of MDCK1 cells at 50 uM after 3 hrs by Western blot method. Type of data set: functional, cell-based. To be noted: Canis lupus familiaris. The essentials:
as §2

The nature of data set [18]: Inhibition of cell surface associated calcium oxalate monohydrate crystal levels in MDCK1 cells preincubated for 3 to 6 hrs followed by calcium oxalate monohydrate crystal addition measured after 30 mins by phase contrast microscopy relative to control. It is filed as functional, Canis lupus familiaris. The essentials: as §4
Data set [19] is described as follows: Cytotoxicity against MDCK1 cells assessed as decrease in cell viability after 24 hrs by MTT assay. It is filed as cell-based. As to conditions: Canis lupus familiaris, MDCK1, 24 h. The essentials: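 MDCKI cells seeded at 1×10^4 per well, exposed 24 h to 0, 5, 10, 25, 50 μM (in DMSO/PBS). MTT (5 mg/mL working solution) added for 3 h at 37°C, then stop solution; OD read at 570 nm. Viability expressed as percent of untreated control after blank subtraction; IC50 reported. Means ± S.D. of three independent experiments.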

Data set [20] relates to MDCK1. In words: Inhibition of calcium oxalate monohydrate crystal binding to MDCK1 cell surface at 10 uM preincubated for 3 hrs followed by calcium oxalate monohydrate crystal addition measured after 30 mins by phase contrast microscopy. Type of data set: functional, cell-based. To be noted: Canis lupus familiaris. The essentials:
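MDCKI cells (5×10^5 per well) cultured 24 h in complete medium, pretreated 3 h with 0, 1 or 10 μM, washed with PBS, then exposed 30 min to COM crystals (100 μg/mL medium). Unbound crystals removed by five washes with plain DMEM. Adherent crystals counted by phase-contrast microscopy in 15 random high-power fields per well.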

Calls of active or inactive are those of the source. No cut-off for these calls is given here.

As usually defined, the EC50 is the midpoint of the concentration-response curve. Take `O=C1O[C@H]([C@@H](O)CO)C(O)=C1O` [ASCORBIC ACID]: in data set [1], the EC50 stood at 45 µM.

The inhibition is the change of the read-out against control, counted positive when it falls. On to `COC(=O)[C@]1(O)C[C@@H](OC(=O)c2cc(O)c(O)c(O)c2)[C@@H](OC(=O)c2cc(O)c(O)c(O)c2)[C@H](OC(=O)c2cc(O)c(O)c(O)c2)C1`, for which the inhibition result in the data set with Drosophila melanogaster [2], with Drosophila melanogaster [9] and in the data set on Drosophila melanogaster [11] was “Active” in each case. Further, the outcome in the data set on MDCK1 [3], in the data set on MDCK1 [5], in the data set with MDCK1 [8], in the data set with MDCK1 [10], with MDCK1 [12] and in the data set with MDCK1 [16] was Active. The result in the data set on MDCK1 [17] was Active. The same molecule came in with an inhibition at 50 µM in [4] of 50%. Moreover, the Activity entry in data set [6], in data set [7], in data set [14] and in [15] was “Non-Toxic” each time. For the same molecule, in data set [1], the concentration for a half-maximal effect (EC50) amounted to 11 µM. Also, the inhibition entry in the data set with MDCK1 [13] was “Dose-dependent effect”. The “inhibition (INH)” value in [18] stood at 50%.

A word on the IC50: it is the concentration at which inhibition is half-maximal. Regarding `COC(=O)[C@]1(O)C[C@@H](O)[C@@H](O)[C@H](O)C1`, the outcome in data set [1] was inactive. In addition, the concentration for half-maximal inhibition (IC50) in data set [19] is 120 µM.

Consider `O=C(O)c1cc(O)c(O)c(O)c1` [GALLIC ACID], for which the EC50 in data set [1] came out at 3 µM. Also, the inhibition result with MDCK1 [20] is “Active”. In data set [19], the half-inhibitory concentration (IC50) is 34 µM.
